Bioassay records from PubChem BioAssay.
Shown are actives, neighbours in structure and some others; about 2.3% of the full set was active somewhere.
TRPC4 PAM: allosteric potentiators of mouse TRPC4 channel; B-score at 10 µM; 0.42% of 310,000 active; AID 2227; HEK293 TRPC4beta/mu-opioid, DAMGO EC20, Fluo-4 Ca2+ flux; hits give high values; Q9QUQ5;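 active means B-score of calcium response area above 5 SD of library B-scores, with initial fluorescence ratio within 5 SD of library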;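 further: B-score of integrated fluorescence ratio over time as area under calcium response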
TRPC4 agonist: activators of mouse TRPC4 channel; Q9QUQ5; HEK293 TRPC4beta/mu-opioid, Fluo4 calcium fluorescence; hits give high values; B-score at 10 µM; 0.49% of 310,000 active;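 active means B-score above 5 SD of library B-scores, and initial fluorescence ratio not above library mean plus 5 SD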;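 further: positive B-score marks a calcium rise read as TRPC4 activation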
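System: HEK293 cells stably co-expressing mouse TRPC4beta and mu-opioid receptor; Schedule: Fluo4 dye loading 45 min at room temperature, 110 s recording; Detection: Fluo4 fluorescence, kinetic; Evaluation: B-scored integrated calcium fluorescence ratio; Controls: buffer (low) and maximal DAMGO (high).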
TRPC6 activator: mouse TRPC6 channel activation | B-score at 10 µM | 0.13% of 310,000 active | Q61143 | HEK293-TRPC6 membrane potential dye fluorescence; hits give high values;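 active means B-score of the integrated fluorescence ratio above library mean plus 3 SD, and starting fluorescence ratio within library mean plus 5 SD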;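 further: higher score means more depolarization so channel activation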
Target sequence (Q61143 whole entry, looked up): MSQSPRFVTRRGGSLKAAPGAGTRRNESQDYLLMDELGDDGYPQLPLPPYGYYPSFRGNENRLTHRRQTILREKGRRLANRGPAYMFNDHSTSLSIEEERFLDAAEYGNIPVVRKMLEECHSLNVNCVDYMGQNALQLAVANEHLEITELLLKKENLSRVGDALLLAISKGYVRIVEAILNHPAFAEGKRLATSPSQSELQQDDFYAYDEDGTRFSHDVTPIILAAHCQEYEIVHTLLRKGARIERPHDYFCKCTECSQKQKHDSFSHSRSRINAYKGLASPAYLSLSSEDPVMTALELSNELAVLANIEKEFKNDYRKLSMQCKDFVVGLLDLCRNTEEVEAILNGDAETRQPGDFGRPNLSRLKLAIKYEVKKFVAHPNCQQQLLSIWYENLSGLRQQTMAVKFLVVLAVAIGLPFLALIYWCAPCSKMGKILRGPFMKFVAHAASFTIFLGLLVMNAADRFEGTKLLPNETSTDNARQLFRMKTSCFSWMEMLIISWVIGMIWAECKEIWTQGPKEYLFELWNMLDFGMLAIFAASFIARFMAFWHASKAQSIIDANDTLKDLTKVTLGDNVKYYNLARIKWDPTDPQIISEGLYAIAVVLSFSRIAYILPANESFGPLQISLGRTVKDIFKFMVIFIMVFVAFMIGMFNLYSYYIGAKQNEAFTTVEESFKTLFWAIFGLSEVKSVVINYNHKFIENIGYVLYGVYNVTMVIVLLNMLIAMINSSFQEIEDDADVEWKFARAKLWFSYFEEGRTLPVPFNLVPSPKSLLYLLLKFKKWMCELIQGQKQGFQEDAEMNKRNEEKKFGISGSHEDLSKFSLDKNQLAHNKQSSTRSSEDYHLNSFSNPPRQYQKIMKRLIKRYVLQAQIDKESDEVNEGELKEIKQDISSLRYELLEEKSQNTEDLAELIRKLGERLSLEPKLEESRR
TRPC4 inh: TRPC4 (mouse) channel inhibition; 0.39% of 300,000 active; B-score at 10 µM; AID 2247; Q9QUQ5; HEK293 TRPC4beta/mu-opioid, DAMGO-evoked Fluo4 calcium flux; hits give low values;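 active means B-score over 3 SD under the library average, no early fluorescence shift, positive overall ratio signal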
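Material: HEK293 cells with stable TRPC4beta plus mu-opioid receptor expression / Probe or stimulus: DAMGO in two steps, submaximal then maximal / Compound: single concentration per test compound / Technique: kinetic Fluo4 fluorescence imaging of calcium influx / Read-out: per-well B score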
TRPC6 inhibitor: inhibitors of mouse TRPC6 channel; 1.1% of 310,000 active; B-score at 10 µM; HEK293-TRPC6, membrane potential dye, ACh-evoked depolarization; hits give low values;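 active means B-score under library mean minus 3 SD, initial fluorescence not abnormally high, positive integrated signal ratio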;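 further: B-score derived from integrated fluorescence ratio over the kinetic read; more negative B-score means stronger inhibition of depolarization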
TRPC4 sel inh 2: second selectivity test of TRPC6 inhibitors: effect on mouse TRPC4; shares compounds with TRPC6 inhibitor; HEK293 TRPC4/MOR, membrane potential dye fluorescence; channel activated by saturating DAMGO dose; inhibition, % at 10 µM; 42% of 920 active; AID 2776;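 active means compounds whose fluorescence signal differed from control wells by over 3 SD, either direction, in both duplicate plates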
TRPC4 spec: tests whether TRPC6 inhibitors also affect mouse TRPC4. activity change, negative = inhibition, % at 10 µM. 61% of 920 active. shares compounds with TRPC6 inhibitor. AID 2777. HEK293 TRPC4/mu-opioid, membrane potential fluorescence;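 active means rise or fall in signal beyond 3 SD of buffer-only wells in both replicate plates, either sign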;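 further: integrated kinetic ratio of fluorescence range over baseline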
HEK293 MPD ctr 2-1: parental HEK293 nonspecific activity of TRPC6 inhibitors, second screen | signal change vs control, % at 10 µM | shares compounds with TRPC6 inhibitor | parental HEK293 membrane potential dye fluorescence; maximal acetylcholine challenge after compound addition | 31% of 920 active;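 active means membrane potential signal moving either way by over 3 SD of the maximum-effect control, in both duplicate plates, meaning non-specific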
HEK293 MPD ctr-1: counter-screen for TRPC6 inhibitors: effect in parental HEK293 cells | shares compounds with TRPC6 inhibitor | membrane potential signal change, % at 10 µM | 60% of 920 active | parental HEK293 membrane potential dye fluorescence | AID 2780;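 active means membrane potential signal shifting up or down by more than 3 SD of buffer-only wells, on both duplicate plates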
HEK293 MPD ctr-2: checks TRPC6 modulator effects in parental HEK293 cells. AID 488924. membrane potential signal change, % at 10 µM. membrane potential dye fluorescence. 51% of 2,400 active. shares compounds with TRPC6 inhibitor;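 active means membrane potential signal moves up or down beyond 5 SD from buffer-only wells, on both duplicate plates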
HEK293 MPD ctr 2-2: second counter-screen for TRPC6 modulators: effect in parental HEK293 cells | shares compounds with TRPC6 inhibitor | membrane potential dye fluorescence; after compound, maximal acetylcholine stimulation | inhibition, % at 10 µM | 14% of 2,400 active | AID 488926;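 active means membrane potential signal drops by more than 5 SD from the mean control signal, in both duplicate plates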;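 further: plate controls were acetylcholine ECmax control wells for no effect and buffer only wells for full effect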
TRPC4 ctr mod: mouse TRPC4 off-target activity of TRPC6 modulators | HEK293 TRPC4/mu-opioid, membrane potential fluorescence | 69% of 2,400 active | percent change from control (negative = decrease, positive = increase), % at 10 µM | shares compounds with TRPC6 inhibitor;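 active means membrane potential signal moved up or down beyond 5 SD of buffer control wells, in both duplicate plates, actives on both sides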;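 further: plate controls were assay buffer wells for no effect and DAMGO maximal-effect wells for full effect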
TRPC4 ctr inh 2: second selectivity test of TRPC6 modulators against mouse TRPC4. shares compounds with TRPC6 inhibitor. HEK293 TRPC4/mu-opioid, membrane potential dye fluorescence; stimulated with maximal-effect DAMGO. inhibition, % at 10 µM. 55% of 2,400 active;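 active means drop in membrane potential signal beyond 5 SD of the control wells in both duplicate plates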;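 further: TRPC4 counter screen for TRPC6 hits run under conditions tuned for TRPC6 not TRPC4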
TRPC6 block conf: confirmation of mouse TRPC6 inhibitors; inhibition, % at 10 µM; shares compounds with TRPC6 inhibitor; HEK293-TRPC6, membrane potential dye, ACh-evoked depolarization; 43% of 3,300 active;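 active means fluorescence ratio falls more than 5 SD below the full-stimulation control mean, in both duplicate runs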;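 further: integrated fluorescence ratio of peak minus minimum over baseline after agonist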
TRPC6 act confirm: confirmation of mouse TRPC6 activators; shares compounds with TRPC6 inhibitor; HEK293-TRPC6 membrane potential dye fluorescence, FDSS; activation, % at 10 µM; 11% of 2,800 active; AID 488961;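 active means ratio signal rise beyond 5 SD above unstimulated control wells' mean, seen in both duplicate runs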;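 further: plate controls were buffer EC0 wells for no effect and acetylcholine ECmax response for full effect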
Starred values were filed as active, the others as inactive; i = inactive; . = no result given; + = active, no number.

SMILES	TRPC4 PAM	TRPC4 agonist	TRPC6 activator	TRPC4 inh	TRPC6 inhibitor	HEK293 MPD ctr-2	HEK293 MPD ctr 2-2	TRPC4 ctr mod	TRPC4 ctr inh 2	TRPC6 block conf	TRPC6 act confirm	others
CC(C)(c1ccccc1)c1ccc(OCCCN2CCNCC2)cc1	i	i	i	i	-6.8*	.	.	.	.	i	i	TRPC4 sel inh 2=34%*;TRPC4 spec=i;HEK293 MPD ctr 2-1=i;HEK293 MPD ctr-1=2.3%*
CCOC(=O)/C(C#N)=C/c1ccc(SC)cc1	i	i	i	i	i	.	.	.	.	.	.
O=C(COC(=O)c1ccc(Cl)cc1[N+](=O)[O-])NC(=O)c1ccccc1	i	i	i	i	-5.9*	i	i	i	i	i	i
COc1ccccc1Nc1nc(NCC2CCCO2)c2ccccc2n1 (stereo unspecified)	i	i	i	-7*	-8.8*	.	.	.	.	112%*	i	TRPC4 sel inh 2=32%*;TRPC4 spec=-13%*;HEK293 MPD ctr 2-1=i;HEK293 MPD ctr-1=-139%*
CN(C)c1ccc(N=Nc2cccc(F)c2)cc1	i	i	i	i	i	.	.	.	.	.	.
CN1Cc2sc(NC(=S)NC(=O)c3ccccc3)c(C#N)c2CC1(C)C	i	i	21*	i	-5.2*	168%*	i	24%*	i	i	40%*
C/C(=N\NC(=O)c1ccc(O)cc1)c1ccc(NC(=O)Cc2ccccc2)cc1	i	i	i	i	i	.	.	.	.	.	.
CN1CCN(C(CNC(=O)C(=O)NC2CCCC2)c2ccc(F)cc2)CC1 (stereo unspecified)	i	i	i	i	i	.	.	.	.	.	.
COc1ccc2c(c1)S/C(=C\C(=O)c1ccncc1)N2C	i	i	i	i	-5.9*	100%*	i	-67%*	34%*	i	i
Cc1nnc(C)c2c(C)n(-c3ccccc3)c(C)c12	i	i	i	i	-5*	-127%*	i	-22%*	50%*	45%*	i
COc1cc(/C=N/NC(=O)CNC(=O)c2ccccc2)ccc1OC(=O)c1cccs1	i	i	13*	i	-7.6*	i	i	i	i	i	82%*
CCN(CC)S(=O)(=O)c1ccc(OC)c(NC(=O)c2cc(=O)[nH]c3ccccc23)c1	i	i	i	i	i	.	.	.	.	.	.
COCCCn1c(=N)c(C(N)=S)cc2c(=O)n3cccc(C)c3nc21	i	i	i	i	-6.3*	i	i	i	i	i	i
COC(=O)C1Cc2c([nH]c3ccccc23)C2(CCN(Cc3ccccc3)CC2)N1 (stereo unspecified)	i	i	i	i	-7.5*	.	.	.	.	i	i	TRPC4 sel inh 2=47%*;TRPC4 spec=5.6%*;HEK293 MPD ctr 2-1=248%*;HEK293 MPD ctr-1=i
CCN(CC)CC(=O)N1c2ccccc2Sc2ccccc21	i	i	i	i	i	.	.	.	.	.	.
COC(=O)c1ccc(N2CCN(C)CC2)c(NC(=O)c2sc3ccccc3c2Cl)c1	i	71*	i	i	-6.7*	-196%*	i	-46%*	74%*	i	i
Cc1ccn2c(=O)c(C(=O)NCCCN3CCCC3=O)c(O)nc2c1	i	i	i	i	-5.5*	-316%*	i	-45%*	i	i	i
COc1ccc(C2C3=C(CC(C)(C)CC3=O)Oc3ncn(Cc4ccco4)c(=N)c32)cc1 (stereo unspecified)	i	i	i	i	-6*	110%*	i	i	44%*	i	.
O=C(NC1CCCCCC1)c1ccc(=O)n(Cc2ccccc2)n1	i	i	i	i	i	.	.	.	.	.	.
O=C(O)CN1CCN(Cc2ccc(F)cc2Cl)C1=O	i	i	i	i	i	.	.	.	.	.	.
CC1CC(C)CN(C(=O)c2ccc3c(c2NCCO)C(=O)c2ccccc2C3=O)C1 (stereo unspecified)	i	i	i	i	-7*	-246%*	i	-45%*	80%*	68%*	i
O=C(C1CCN(S(=O)(=O)c2cnc[nH]2)CC1)N(CCc1ccccc1)Cc1ccccc1	i	i	i	i	i	.	.	.	.	.	.
N#C/C(=C/c1ccc(N2CCOCC2)o1)C(=O)Nc1ccccc1	i	i	50*	i	i	+	+	134%*	i	.	322%*
CN1CCN(CCCN2c3ccccc3Sc3ccc(Cl)cc32)CC1	i	i	i	i	i	.	.	.	.	.	.
COc1cc(/C=C/C(=O)OCC(=O)Nc2cc(C(F)(F)F)ccc2N2CCOCC2)ccc1O	i	i	i	i	i	.	.	.	.	.	.
NS(=O)(=O)c1ccc(NC(=S)NCc2ccc3c(c2)OCO3)cc1	i	i	i	i	-6.8*	i	i	i	i	i	i
c1ccc2nc3c(nc2c1)c1ccccc1n3CCN1CCOCC1	i	i	i	i	-5.1*	i	i	-8.5%*	34%*	i	i
Cc1cc(=O)oc2cc(OCC(=O)c3ccc4c(c3)NC(=O)CO4)ccc12	i	i	i	i	i	.	.	.	.	.	.
CCCn1c2ccc(F)cc2c2nnc(SCCN3CCCCC3)nc21	i	i	i	i	i	.	.	.	.	.	.
